≈ marks a conversion by molar mass, not a printed value. Where two headings read alike, the source gives them in different places.
How the values were obtained:
[1] = tested on: HIF‐1α in HeLa cells; assay: Induction of HIF-1α in HeLa cell cultures; type: cell-based; details: human HeLa cell cultures
[2] = Elimination of iron via urine in rats; type: in vivo; details: oral administration
[3] = tested on: broad range of targets including 2‐OG‐dependent dioxygenases, metalloenzymes, nuclear hormone receptors and cell surface receptors; assay: Lead profiling selectivity panel
[4] = tested on: endogenous HIF in recombinant A549 lung carcinoma cell; assay: HIF-reporter cell assay; type: cell-based
[5] = tested on: EPO in HuH cells; assay: EPO induction in hepatoma HuH cells; type: cell-based, human
[6] = tested on: major CYP isoforms; assay: CYP profile; type: in vitro ADME
[7] = logD 7.5 by HPLC retention time correlation; type: physicochemical; details: pH 7.5
Outline: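 logD at pH 7.5 was estimated by correlating HPLC retention times with those of reference compounds of known logD7.5.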

[8] = tested on: hematocrit and reticulocytes; assay: Hematocrit and reticulocytes in mice; type: in vivo
[9] = Pharmacokinetic studies in rats; type: in vivo; details: rat; for clearance: blood, iv, 2 mg/kg; for Relative bioavailability (Tylose suspension) / bioavailability as Tylose suspension: p.o.; for Relative bioavailability (Tylose suspension): 0.5 % Tylose in water vs solution; for bioavailability as Tylose suspension: 0.5 % Tylose in water
[10] = tested on: plasma EPO; assay: Plasma EPO in rats after oral dosing; type: in vivo; details: 4 h (Figure 7), BAY-908 50 mg kg^−1
[11] = target: T1, PHD1 (Homo sapiens, UniProt Q96KS0); assay: Biochemical HIF-PH enzyme assay; details: for dependence of potency (IC50) on Fe^2+ concentration: Fe^2+ varied in reaction buffer (3 μM and 30 μM, Figure 3); for LipE (lipophilic binding efficiency): LipE=pIC50−logD 7.5; for BEI (binding efficiency index): from pIC50 and molecular weight
T1 sequence (Q96KS0 whole entry, the tested form may be a part): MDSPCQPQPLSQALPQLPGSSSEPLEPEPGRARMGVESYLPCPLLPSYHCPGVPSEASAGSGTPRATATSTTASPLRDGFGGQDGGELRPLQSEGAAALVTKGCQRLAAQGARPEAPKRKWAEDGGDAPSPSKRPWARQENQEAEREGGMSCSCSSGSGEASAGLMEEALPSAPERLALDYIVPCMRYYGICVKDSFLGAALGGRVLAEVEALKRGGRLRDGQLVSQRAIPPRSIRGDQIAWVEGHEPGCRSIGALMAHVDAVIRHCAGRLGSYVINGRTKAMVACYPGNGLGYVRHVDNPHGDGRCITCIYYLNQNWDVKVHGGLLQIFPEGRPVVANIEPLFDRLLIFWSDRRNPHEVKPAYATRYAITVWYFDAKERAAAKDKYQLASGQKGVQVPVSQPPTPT
Outline: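 Human HIF-PH hydroxylates Pro564 of a HIF peptide (aa 556–574). The hydroxylated peptide binds europium-labelled recombinant VBC complex, and inhibition is read as lower fluorescence. Iron dependence was tested at 3 and 30 μM Fe²⁺. LipE = pIC50 − logD7.5; BEI derived from pIC50 and corrected molecular weight.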

[12] = Aqueous solubility; type: physicochemical; details: water
[13] = tested on: plasma EPO; assay: EPO mRNA / plasma EPO in mice; type: in vivo; details: for plasma EPO concentration: 4 h after p.o. dosing of 100 mg kg^−1, baseline ≈120 pg mL^−1
[14] = Early safety profile
[15] = target: T1, PHD1; details: cited from earlier work
[16] = pKa determination by spectrophotometry; type: physicochemical; details: aqueous solution
[17] = cited from earlier work
[18] = tested on: PHD3; details: salt-free compound; cited from earlier work
[19] = sodium salt; cited from earlier work
[20] = metabolite of molidustat; cited from earlier work
[21] = Homo sapiens, A549, read-out: EC50 HIF-reporter cell assay

Oc1c(-c2cccnc2)cnn1-c1ccccn1 [Compound 1, 1‐(Pyridin‐2‐yl)‐4‐(pyridin‐3‐yl)‐1H‐pyrazol‐5‐ol]
concentration at which HIF‐1α was detected [1]: > 0.25 µM | elimination of iron via urine [2]: did not result in any increased elimination of iron via urine | selectivity profile in lead profiling panel [3]: favorable | EC50 [4, 21]: 4.9 µM | EC50 ([5]; Homo sapiens, read-out: EC50 EPO mRNA induction): 1.9 µM | increase in EPO concentration in the supernatant compared with baseline ([5]; human hepatoma HuH cells): threefold | CYP profile / CYP inhibition [6]: clean | chromatographic logD [7]: 0.6 | hematocrit and reticulocytes [8]: increase | clearance [9]: 48.3 mL/min/kg | Relative bioavailability (Tylose suspension) [9]: 26% | plasma EPO concentration in rats [10]: increased | IC50 [11]: 0.43 µM | dependence of potency (IC50) on Fe^2+ concentration [11]: only minor changes | LipE (lipophilic binding efficiency) [11]: 5.8 | BEI (binding efficiency index) [11]: 26.7 | solubility [12]: < 1 µg/mL | plasma EPO concentration [13]: ≈ 900 pg mL^−1 | EPO mRNA and plasma EPO levels / EPO induction ([13]; after i.p. and p.o. administration): increased

Cc1nn(-c2ccccn2)c(O)c1-c1cccnc1 [Compound 3]
IC50 [11]: 3.5 µM

O=c1c(-c2cccnc2)n[nH]n1-c1ccccn1 [Compound 4]
IC50 [11]: 24 µM

S=c1c(-c2cccnc2)c[nH]n1-c1ccccn1 [Compound 5]
IC50 [11]: 7.5 µM

Nc1c(-c2cccnc2)cnn1-c1ccccn1 [Compound 6]
IC50 [11]: > 50 µM

COc1c(-c2cccnc2)cnn1-c1ccccn1 [Compound 8]
IC50 [11]: > 50 µM

Cn1cc(-c2cccnc2)c(=O)n1-c1ccccn1 [Compound 9]
IC50 [11]: > 50 µM

Oc1c(-c2cccnc2)ncnc1-c1ccccn1 [Compound 10]
IC50 [11]: > 50 µM

Cc1ccnc(-n2[nH]cc(-c3cccnc3)c2=O)c1 [Compound 11]
IC50 [11]: 0.34 µM

Cc1ccc(-n2[nH]cc(-c3cccnc3)c2=O)nc1 [Compound 12]
IC50 [11]: 1.7 µM

Cc1cccc(-n2[nH]cc(-c3cccnc3)c2=O)n1 [Compound 13]
IC50 [11]: 8.9 µM

O=c1c(-c2cccnc2)c[nH]n1-c1cc(CO)ccn1 [Compound 17]
IC50 [11]: 1.5 µM

O=c1c(-c2cccnc2)c[nH]n1-c1cc(COCc2ccccc2)ccn1 [Compound 18]
IC50 [11]: 2.9 µM

COc1cc(-n2[nH]cc(-c3cccnc3)c2=O)ncn1 [Compound 20]
IC50 [11]: 0.88 µM

O=c1c(-c2cccnc2)c[nH]n1-c1cc(N2CCCCC2)ncn1 [Compound 22]
IC50 [11]: 1.5 µM

O=c1c(-c2cccnc2)c[nH]n1-c1cc(N2CCOCC2)ncn1 [Compound 23]
IC50 [11]: 0.18 µM

CCOC(=O)c1ccc(-n2[nH]cc(-c3cccnc3)c2=O)nc1 [Compound 25]
EC50 [4, 21]: 5.3 µM | IC50 [11]: 0.65 µM

O=c1c(-c2cccnc2)c[nH]n1-c1ccc(COCc2ccccc2)cn1 [Compound 27]
IC50 [11]: 1.1 µM

Cc1cncc(-c2cnn(-c3ccccn3)c2O)c1 [Compound 30]
IC50 [11]: 1.7 µM

Cc1ccc(-c2c[nH]n(-c3ccccn3)c2=O)cn1 [Compound 31]
IC50 [11]: 3.2 µM

COc1ccc(-c2c[nH]n(-c3ccccn3)c2=O)cn1 [Compound 33]
IC50 [11]: 0.19 µM

N#Cc1ccc(-c2c[nH]n(-c3ccccn3)c2=O)cn1 [Compound 34]
IC50 [11]: 0.1 µM

N#Cc1cncc(-c2cnn(-c3ccccn3)c2O)c1 [Compound 35]
IC50 [11]: 1 µM

O=c1c(-c2cnccn2)c[nH]n1-c1ccccn1 [Compound 36]
IC50 [11]: 28 µM

O=c1c(-n2cnc(C(F)(F)F)c2)c[nH]n1-c1ccccn1 [Compound 38]
IC50 [11]: 0.15 µM

O=c1c(-n2ccnn2)c[nH]n1-c1ccccn1 [Compound 41]
EC50 [4, 21]: > 20 µM | IC50 [11]: 0.79 µM

Cc1cn(-c2c[nH]n(-c3ccccn3)c2=O)nn1 [Compound 42]
IC50 [11]: 0.33 µM

Oc1c(-n2ccnc2)cnn1-c1cc(N2CCCCC2)ncn1 [Compound 44, 4‐(1H‐Imidazol‐1‐yl)‐1‐[6‐(piperidin‐1‐yl)pyrimidin‐4‐yl]‐1H‐pyrazol‐5‐ol]
early safety profile [14]: not optimal | EC50 [4, 21]: 4.9 µM | CYP profile / CYP inhibition [6]: not optimal | chromatographic logD [7]: 1 | clearance [9]: 21.7 mL/min/kg | bioavailability as Tylose suspension [9]: remained unchanged | Relative bioavailability (Tylose suspension) [9]: 97% | plasma EPO concentration in rats [10]: improved | IC50 [11]: 0.5 µM | LipE (lipophilic binding efficiency) [11]: 5.3 | BEI (binding efficiency index) [11]: 20.2 | solubility [12]: 520 µg/mL (≈ 1670 µM) | plasma EPO concentration [13]: ≈ 3000 pg mL^−1

Oc1c(-n2ccnn2)cnn1-c1cc(N2CCOCC2)ncn1 [Compound 45, 1‐[6‐(Morpholin‐4‐yl)pyrimidin‐4‐yl]‐4‐(1H‐1,2,3‐triazol‐1‐yl)‐1H‐pyrazol‐5‐ol]
selectivity profile in lead profiling panel [3]: favorable | EC50 [4, 21]: 8.4 µM | CYP profile / CYP inhibition [6]: favorable | change in potency on variation of Fe^2+ concentration ([15]; Fe^2+ in the reaction buffer varied by a factor of 30): ≤ 2 fold | IC50 ([15]; biochemical assay, PHD1, HCl salt, ref 30 (WO2008067871 A1, example 72)): 0.49 µM | chromatographic logD [7]: 0.27 | pK a [16]: 4.4 | water uptake ([17]; 20–35 °C, normal pressure, >20 % relative humidity): up to 6 % w/w | clearance [9]: 18.3 mL/min/kg | bioavailability as Tylose suspension [9]: remained unchanged | Relative bioavailability (Tylose suspension) [9]: 102% | plasma EPO concentration in rats [10]: Very high EPO induction | dependence of potency (IC50) on Fe^2+ concentration [11]: independent | LipE (lipophilic binding efficiency) [11]: 6.1 | BEI (binding efficiency index) [11]: 20.1 | solubility [12]: 140 µg/mL (≈ 445 µM) | plasma EPO concentration [13]: ≈ 4000 pg mL^−1 | IC50 [18]: 0.45 µM

[Na+].[O-]c1c(-n2ccnn2)cnn1-c1cc(N2CCOCC2)ncn1 [Compound 84, Sodium 1‐[6‐(morpholin‐4‐yl)pyrimidin‐4‐yl]‐4‐(1 H ‐1,2,3‐triazol‐1‐yl)‐1H‐pyrazol‐5‐olate]
solubility in water [19]: 28000 µg/mL | water content ([17]; 20–35 °C, normal pressure): < 0.5 % w/w | change of water content ([17]; relative humidity of up to 90 %): < 0.5 % w/w

O=C(O)[C@H]1O[C@@H](n2cc(-n3ccnn3)c(=O)n2-c2cc(N3CCOCC3)ncn2)[C@H](O)[C@@H](O)[C@@H]1O [Compound 85, 1‐(Beta‐D‐glucopyranuronosyl)‐2‐[6‐(morpholin‐4‐yl)pyrimidin‐4‐yl]‐4‐(1H‐1,2,3‐triazol‐1‐yl)‐1,2‐dihydro‐3H‐pyrazol‐3‐one]
CYP profile / CYP inhibition [6]: no relevant CYP inhibition | excreted via urine [20]: 85 % of dose

[Cl][Co][Cl] [cobalt chloride, reference compound]
EC50 ([4]; read-out: EC50 HIF-reporter cell assay, A549 HIFRE2 luciferase reporter): ~50 µM

CC(=O)N(O)CCCCCNC(=O)CCC(=O)N(O)CCCCCNC(=O)CCC(=O)N(O)CCCCCN [deferoxamine, reference compound]
EC50 [4, 21]: ~25 µM

— paper PMC6001664 (Chemmedchem, 2018)
